Test results from paper PMC6263940 (Nature chemical biology, 2018).

How the values were obtained:
[1] = molecular target: T1, ABHD12 (Mus musculus, UniProt Q99LR1); test: Competitive ABPP with FP-Rh probe, lysates of ABHD12-transfected cells; assay type: biochemical; settings: hit compound tested at 10 μM
T1 sequence (Q99LR1 1-398): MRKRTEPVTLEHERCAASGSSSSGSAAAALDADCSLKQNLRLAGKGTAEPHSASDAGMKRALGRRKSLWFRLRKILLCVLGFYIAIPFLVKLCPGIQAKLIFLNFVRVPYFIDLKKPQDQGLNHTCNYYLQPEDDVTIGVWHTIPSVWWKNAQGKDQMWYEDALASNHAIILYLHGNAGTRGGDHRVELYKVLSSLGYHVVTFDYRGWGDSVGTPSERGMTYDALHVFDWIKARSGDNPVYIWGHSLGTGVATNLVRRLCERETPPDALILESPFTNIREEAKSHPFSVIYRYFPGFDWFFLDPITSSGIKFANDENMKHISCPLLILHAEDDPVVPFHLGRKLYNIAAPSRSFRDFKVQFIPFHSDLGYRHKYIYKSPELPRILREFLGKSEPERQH
How it was run: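 Mouse ABHD12 expressed in HEK293F cells by PEI transfection (48 h, 37 °C, 5% CO₂). Membranes prepared by hypotonic lysis, sonication, 100,000 × g pelleting and a high-salt wash, then resuspended in DPBS. Lysate (1 mg/mL) pre-exposed to hit compound, then labelled with FP-Rh (1 μM final, 45 min, 37 °C). Gel band intensity is read relative to control (100%).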

[2] = molecular target: T1, ABHD12; test: Lyso-PS hydrolysis assay with membrane lysates of ABHD12-transfected cells; assay type: biochemical
How it was run: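 Membrane lysate of ABHD12-transfected cells in DPBS incubated with 17:1 lyso-PS (100 μM final) for 20 min at 37 °C. Quenched in 2:1 CHCl₃/MeOH with 15:0 FFA internal standard. Activity is the LC-MS 17:1 FFA/15:0 FFA peak-area ratio minus mock-transfected membrane activity. IC50 fitted as log(inhibitor) vs normalized response.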

[3] = molecular target: T1, ABHD12; test: Competitive gel-based ABPP with JJH350 probe in mouse brain membrane proteome; assay type: biochemical; settings: for activity against ABHD12 (in words): gel-based competitive ABPP, mouse brain membrane proteome
[4] = molecular target: T1, ABHD12; test: Covalent labelling of mouse brain ABHD12 visualized by CuAAC with Rh-N3; assay type: biochemical; settings: 45 min, 37 °C
[5] = Measurement of drug concentration in brain and blood of mice; assay type: in vivo, mouse; settings: 4 h, at 60 mg/kg (i.p.) approximated exposures observed with DO264
How it was run: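 Tissues harvested 4 h after dosing. Brain homogenised in 4 volumes of water per weight; cardiac-puncture blood quenched 1:4 in acetonitrile. Samples diluted 1000–2000-fold in 50% ACN and spiked into blank C57BL/6J brain homogenate or blood, alongside serially diluted calibration standards. After vortexing and centrifugation (4 °C, 15 min), supernatant diluted 5-fold in water and quantified by LC/MS/MS.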

[6] = molecular target: T2, ABHD12 (Homo sapiens, UniProt Q8N2K0); test: In situ treatment of THP-1 cells, competitive gel-based ABPP with JJH350 probe; assay type: cell-based; settings: 1 μM, 4 h in situ
T2 sequence (Q8N2K0 1-398): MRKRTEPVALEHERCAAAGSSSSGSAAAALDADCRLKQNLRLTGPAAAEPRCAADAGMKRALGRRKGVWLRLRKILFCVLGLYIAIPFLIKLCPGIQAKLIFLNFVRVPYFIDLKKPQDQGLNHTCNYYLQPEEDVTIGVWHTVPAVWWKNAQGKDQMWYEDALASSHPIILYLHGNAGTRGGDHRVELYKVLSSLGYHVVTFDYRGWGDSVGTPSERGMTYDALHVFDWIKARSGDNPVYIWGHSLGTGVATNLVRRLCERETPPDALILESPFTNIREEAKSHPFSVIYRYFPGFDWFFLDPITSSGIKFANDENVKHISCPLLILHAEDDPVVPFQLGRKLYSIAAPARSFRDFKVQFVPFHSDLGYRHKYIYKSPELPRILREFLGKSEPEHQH
How it was run: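 Whole THP-1 cells exposed to test compound or DMSO for 4 h at 37 °C, 5% CO₂, then washed twice with ice-cold DPBS. Proteome (1 mg/mL) labelled with JJH350 (2 μM final, 45 min, 37 °C), clicked by CuAAC and resolved on gel. ABHD12 band intensity is expressed relative to the control-treated sample, set to 100%.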

[7] = tested on: serine hydrolases in THP-1 cells; test: ABPP-SILAC; assay type: cell-based, human; settings: 1 μM, 4 h, THP-1 cells
[8] = tested on: mice; test: Two-week daily dosing, overt signs of toxicity; assay type: in vivo, mouse; settings: adult mice, 30 mg/kg daily, p.o., two weeks
[9] = molecular target: T1, ABHD12; test: Ex vivo gel-based competitive ABPP; assay type: in vivo; settings: mice, 60 mg/kg, 4 h
[10] = molecular target: T2, ABHD12; test: ABPP-SILAC; assay type: cell-based; settings: 1 μM, 4 h, THP-1 cells
How it was run: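 Heavy- or light-labelled THP-1 cells (30 million) differentiated with PMA (150 ng/mL final) for 24 h, washed, then kept a further 24 h in fresh SILAC medium. Light cells treated with test compound and heavy cells with DMSO, 4 h at 37 °C. Sonicated whole-cell proteomes (2 mg/mL) labelled separately with FP-biotin 1 μM, 30 min, room temperature, then combined for quantitative MS.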

[11] = tested on: LCMV clone 13; settings: mouse, in vivo, ip, 30 mg/kg
[12] = tested on: THP-1 cells; test: Targeted LC-MS of; assay type: cell-based, human; settings: DO264 0.001-1 μM, (S)-DO271 1 μM, 4 h
How it was run: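 THP-1 cells (6 million in 10 mL) incubated with test compound or DMSO for 4 h at 37 °C, 5% CO₂. Cells washed twice with ice-cold DPBS and stored at −80 °C, then analysed by targeted LC-MS metabolomics for lyso-PS and PS species.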

## FC(F)(F)c1cnc(N2CCC(NC(=S)Nc3cccnc3)CC2)c(Cl)c1 [DO130, N-3-pyridyl-N’-[1-{3-chloro-5-(trifluoromethyl)pyridin-2-yl}piperidin-4-yl]thiourea]
[1]
  activity in competitive ABPP secondary assay (FP-Rh probe): showed activity
[2]
  IC50: 1300 nM
[2]; hit compound tested at 10 μM
  activity in LC/MS-based lyso-PS hydrolysis secondary assay: showed activity

## CN(C(=S)Nc1cccnc1)C1CCN(c2nccc(Oc3ccc(OC(F)(F)F)cc3Cl)c2Cl)CC1 [DO276, N-3-pyridyl-N’-methyl-N’-(1-[3-chloro-4-{2-chloro-4-(trifluoromethoxy)phenoxy}pyridine-2-yl]piperidin-4-yl)thiourea]
[3]
  IC50: 1100 nM

## C#Cc1ccc(Oc2ccnc(N3CCC(NC(=S)Nc4cccnc4)CC3)c2Cl)c(Cl)c1 [DO274, N-3-pyridyl-N’-(1-[3-chloro-4-{2-chloro-4-(ethynyl)phenoxy}pyridine-2-yl]piperidin-4-yl)thiourea]
[2]
  ABHD12 inhibitory activity (in words): potent ABHD12 inhibitory activity
[4]
  covalent modification of ABHD12: did not show evidence of covalent modification

## FC(F)(F)Oc1ccc(Oc2ccnc(N3CCC[C@H](NC(=S)Nc4cccnc4)C3)c2Cl)c(Cl)c1 [(S)-DO271, (S)-N-3-pyridyl-N’-(1-[3-chloro-4-{2-chloro-4-(trifluoromethoxy)phenoxy}pyridine-2-yl]piperidin-3-yl)thiourea]
[5]
  exposure compared with DO264 (in words): lower exposure
[6]
  ABHD12 activity in THP-1 cells by competitive gel-based ABPP (in words): unaffected
[7]
  effect on activity of other serine hydrolases: did not affect
[8]
  overt signs of toxicity, such as weight loss or behavioral distress: neither compound produced overt signs of toxicity
[9]
  brain ABHD12 activity, ex vivo analysis with JJH350 probe: did not block
[10]
  effect on ABHD12 activity (in words): did not affect
[11]
  fraction of treated ABHD12(−/−) mice that died prior to sacrifice at day 10: 30-40%
[12]
  lyso-PS content of THP-1 cells: did not alter
[3]
  activity against ABHD12 (in words): inactive

## O=C(Nc1cccnc1)NC1CCN(c2nccc(Oc3ccc(OC(F)(F)F)cc3Cl)c2Cl)CC1 [DO277, N-3-pyridyl-N’-(1-[3-chloro-4-{2-chloro-4-(trifluoromethoxy)phenoxy}pyridine-2-yl]piperidin-4-yl)urea]
[3]
  IC50: 170 nM

## Cc1cnc(N2CCN(NC(=S)Nc3cccnc3)CC2)c(Cl)c1 [DO127, N-3-pyridyl-N’-[1-{3-chloro-5-(methyl)pyridin-2-yl}piperazine-4-yl]thiourea]
[3]
  activity against ABHD12 (in words): no activity
